PLCg1 inh – inhibitors of human phospholipase C gamma1 | purified PLC-gamma1, fluorogenic substrate, fluorescence | inhibition, % at 12.2 µM | 0.84% of 370,000 active; in the data active = inhibition above about 9.5%
Tn6 DDE FP – DD(E)-Tn6 binding inhibition, primary FP screen; P02675; AID 720509; Fibrin DD(E) TRITC-Tn6 fluorescence polarization displacement; inhibition, % at 8.3 µM; 0.21% of 370,000 active;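 active = inhibition above a per-campaign cutoff: mean of compounds within control limits plus 3 SD, cut at about 15% in these data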
PLCb3 inh – PLC-beta3 (human) inhibition, primary screen. Purified PLC-beta3, fluorogenic substrate, fluorescence. inhibition, % at 12.2 µM. Q01970. 0.18% of 370,000 active. AID 720704; in the data active = inhibition above about 11%
DDE Tn7 FP inh – DD(E)-Tn7 binding inhibition, primary FP screen. FP displacement of FITC-Tn7 peptide from fibrin DD(E); 0% = median of compound wells per plate. inhibition, % at 8.3 µM. 0.13% of 370,000 active;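 active = inhibition above the mean of compounds falling within the control limits plus 3 SD of them, cut at about 14% in these data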
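assay system = human clot-derived fibrin DD(E) complex | quantity = Fibrin-DD(E) at 2 µM final | timing = 10 min preincubation, 3 h with tracer, room temperature | signal = fluorescence polarization | measure = percent inhibition | benchmarks = high control wells with 10 µM unlabelled Aha-Tn7 peptide (full inhibition) | replicates = singlicate testing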
ADAM10 inh – ADAM10 inhibition, QFRET primary screen | recombinant ADAM10, EDANS/DABCYL FRET peptide cleavage, 3 h | inhibition, % at 7 µM | 0.62% of 370,000 active | AID 720582;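 active = inhibition above a per-campaign cutoff equal to the mean of compounds falling between control-based bounds plus 3 SD, cut at about 20% in these data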
ADAM17 inh – inhibitors of human ADAM17. inhibition, % at 6.95 µM. 0.83% of 370,000 active. recombinant ADAM17, EDANS/DABCYL FRET peptide cleavage. AID 720648;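 active = inhibition above the mean of compounds lying between control limits plus 3 SD, set per campaign, cut at about 8.5% in these data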
ADAM10 confirm – human ADAM10 inhibition, confirmation. shares compounds with ADAM10 inh. ADAM10 QFRET peptide cleavage, EDANS fluorescence. inhibition, % at 6.95 µM. 1% of 2,100 active;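 active = inhibition above about 20% chosen separately for each screening run, limit read from the data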
ADAM17 counter – ADAM17 inhibition, counter-screen for ADAM10 exosite hits | shares compounds with ADAM10 inh | ADAM17 QFRET peptide cleavage, EDANS fluorescence | inhibition, % at 6.95 µM | 0.5% of 2,100 active | AID 743214;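 active = mean triplicate inhibition above the solvent-only control wells' mean plus 3 SD, cut at about 12% in these data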
ADAM10 counter – inhibits human ADAM10 in ADAM17 exosite counter-screen. 47% of 2,900 active. shares compounds with ADAM17 inh. inhibition, % at 6.95 µM. recombinant ADAM10, EDANS/DABCYL FRET peptide cleavage, 3 h;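 active = mean inhibition over the triplicate runs exceeds the activity threshold set in the earlier primary screen, cut at about 20% in these data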
ADAM17 confirm – human ADAM17 inhibition, confirmation. shares compounds with ADAM17 inh. recombinant ADAM17, EDANS/DABCYL QFRET peptide cleavage. inhibition, % at 6.95 µM. 65% of 2,900 active. AID 743257;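 active = mean inhibition across replicates above the hit cutoff set in the primary screen, cut at about 8.5% in these data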
Each line names hits and unclear results; the compound was inactive in the other large screens (follow-up assays come after a bar, where shown). The list is not random: actives were taken first. Their share in the collection is about 2.3%.

Cc1ccccc1CC(=O)Nc1nnc(-c2cccnc2)s1	none
O=C1c2cccc3c(N4CCCCC4)ccc(c23)C(=O)N1c1ccccn1	none
O=C(COC(=O)C12CC3CC(CC(C3)C1)C2)Nc1ccc(OC(F)F)cc1	ADAM10 inh 27, ADAM17 inh 15 | ADAM10 confirm inactive | ADAM17 counter inactive | ADAM10 counter 24 | ADAM17 confirm 12
COC(=O)[C@]12C[C@H](CC(=O)NCCCCc3ccccc3)C(=O)N(CCc3ccc(OC)c(OC)c3)C1=C[C@H](C(C)(C)C)O[C@@H]2C	ADAM10 inh 27.1, ADAM17 inh 9.0 | ADAM10 confirm inactive | ADAM17 counter inactive | ADAM10 counter 24.3 | ADAM17 confirm 13.3
Cc1ccc(-n2c(SCC(=O)Nc3ccc(S(=O)(=O)Nc4cc(C)nc(C)n4)cc3)nnc2-c2ccc(C(C)(C)C)cc2)cc1	none
O=C(CSc1nnc(-c2cnccn2)n1-c1ccccc1)Nc1ccc2c(c1)OCCO2	none
O=C(Nc1ccc2c(c1)OCCO2)C(c1ccnc2ccccc12)N1CCC(Cc2ccccc2)CC1 (centres undefined)	ADAM10 inh 36.7, ADAM17 inh 19.4 | ADAM10 confirm inactive | ADAM17 counter inactive | ADAM10 counter inactive | ADAM17 confirm 10.3
C=CCC[C@H](Cc1ccc(F)cc1)C(=O)OC[C@H](Cc1c[nH]c2ccccc12)NC(=O)[C@H](CC=C)CC(=O)N(CCO)Cc1ccccc1	ADAM10 inh 24.4, ADAM17 inh 11.9 | ADAM10 confirm inactive | ADAM17 counter inactive | ADAM10 counter 36.2 | ADAM17 confirm 17.6
O=C(NCc1ccc(OC(F)(F)F)cc1)C1CC(c2c(Cl)cccc2Cl)=NO1 (centres undefined)	ADAM10 inh 21, ADAM17 inh 9.5 | ADAM10 confirm inactive | ADAM17 counter inactive | ADAM10 counter 24 | ADAM17 confirm 13
Cc1cc(C)c(OCC(=O)Nc2ccc(NC(=O)c3ccco3)cc2)c([N+](=O)[O-])c1	none
CCC[C@H]1[C@@H](OC(=O)NCCc2c[nH]c3ccccc23)CC[C@@]23CCCN2C(=O)CCC[C@@H]13	none
O=C(COc1ncnc2c1cnn2-c1ccccc1)Nc1ccc(S(=O)(=O)N2CCCCC2)cc1	ADAM10 inh 21, ADAM17 inh 9.8 | ADAM10 confirm inactive | ADAM17 counter inactive | ADAM10 counter 33 | ADAM17 confirm 17
COc1ccc(CN(CCN2CCOCC2)C(=O)c2cc(F)ccc2C)cc1OC	none
Cc1cc(C(=O)OCCCN(C)C2CN(Cc3cn(Cc4ccccc4C(F)(F)F)nn3)S(=O)(=O)C2)no1 (centres undefined)	none
Cc1[nH]c2ccccc2c1C(=O)C(=O)N1CCN(c2cccc(Cl)c2)CC1	PLCg1 inh 13, ADAM10 inh 24, ADAM17 inh 18 | ADAM10 confirm inactive | ADAM17 counter inactive | ADAM10 counter 25 | ADAM17 confirm 8.8
CSc1nc2ccc(Cl)cc2[nH]1	none
CC(C)Nc1ccc(C(CC(N)=O)NC(=O)c2ccc(Br)cc2)cc1[N+](=O)[O-] (centres undefined)	none
Clc1ccc(-c2[nH]ncc2N=Nc2ccccc2)cc1	ADAM10 inh 21.6, ADAM17 inh 10.3 | ADAM10 confirm inactive | ADAM17 counter inactive | ADAM10 counter inactive | ADAM17 confirm 10.4
O=C(CN1C2=NCCCN2c2ccccc21)c1cccc(Br)c1	none
